Data on one compound can be found in ChEMBL document CHEMBL5344453, “Selective Recognition of c-KIT 1 G-Quadruplex by Structural Tuning of Heteroaromatic Scaffolds and Side Chains” (ACS Med Chem Lett, 2024).

As a reminder, the inhibition is the share of the control response that was lost under treatment. In general, Kd refers to a measure of binding affinity in units of concentration. What is called ΔTm is the shift of the melting midpoint relative to a reference.

Experiment [1] is described as follows: Reduction of c-MYC oncogene expression in human K562 cells transfected with c-MYC plasmid construct assessed as reduction in luciferase expression at 3 uM measured after 36 hrs by luciferase reporter assay. Format: functional. Put shortly:
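Promoter luciferase reporter: K562 cells transfected with a c-MYC promoter G4-containing luciferase-expressing plasmid, then ligand-treated at two doses each (3 and 6 μM, or 5.5 and 11 μM); read-out as relative luciferase expression, reported as percent reduction.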
(In a reporter assay the amount or activity of a reporter protein is the signal.)

The target in experiment [2] is Quadruplex DNA. Nature of the experiment: Binding affinity to G-quadruplex h-TELO 5-FAM-TTGGGTTAGGGTTAGGGTTAGGGA-TAMRA-3 (unknown origin) assessed as dissociation constant by measuring thermogram by isothermal titration calorimetry (ITC) assay. It is filed as nucleic-acid assay. Put shortly: (§1)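 ITC of ligand binding to folded G4 in 100 mM Tris-KCl buffer, pH 7.4. Kd and stoichiometry were obtained from the isothermal heat curve and binding isotherm.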
Background: In ITC the heat of successive injections is recorded.

For experiment [3], the target named is Quadruplex DNA. As to the kind of experiment: Binding affinity to G-quadruplex c-KIT1 5-FAM-GGGAGGGCGCTGGGAGGAGGG-TAMRA-3 (unknown origin) assessed as dissociation constant by fluorescence spectroscopy assay. It is filed as nucleic-acid assay.
Experiment [4] deals with Quadruplex DNA. Nature of the experiment: Binding affinity to excessive G-quadruplex c-KIT2 5-FAM-GGGCGGGCGCGAGGGAGGGG-TAMRA-3 (unknown origin) assessed as fold increase in fluorescence intensity at 1 uM incubated for 1 hr in dark condition by fluorescence spectroscopy assay. Format: nucleic-acid assay. The method, boiled down:
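Fluorimetric titration in 100 mM Tris-KCl buffer, pH 7.4. Ligand fixed at 1.0 μM and titrated with increasing concentrations of each G-quadruplex until fluorescence saturation. The fold increase in ligand fluorescence intensity was read, and Kd was derived from the titration plot.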

Another experiment relates to Calf thymus DNA. Nature of the experiment: Binding affinity to calf thymus ds DNA assessed as dissociation constant by fluorescence spectroscopy assay. It is filed as nucleic-acid assay, Bos taurus. The method, boiled down:
(§2)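 Fluorimetric titration of ligand held at 1.0 μM with increasing concentrations of G4 or dsDNA until saturation. Change in ligand fluorescence intensity was fitted for Kd. Run in 100 mM Tris-KCl buffer, pH 7.4.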

Experiment [5] deals with K562. As to the kind of experiment: Attenuation of proto-oncogene expression in human c-KIT-positive K562 cells assessed as reduction in c-KIT oncogene expression at 3 uM measured after 24 hrs by qRT-PCR analysis relative to control. It is filed as functional. The method, boiled down: (§3)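 K562 cells treated 24 h at two doses per ligand (3 and 6 μM, 5.5 and 11 μM; positive control 2 and 4 μM). c-KIT, c-MYC and BCL-2 mRNA measured by qRT-PCR and normalized to housekeeping gene 18s, relative to untreated control.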

Experiment [6] concerns Quadruplex DNA. Nature of the experiment: Stabilization of fluorophore tagged G-quadruplex c-KIT1 (unknown origin) assessed as change in melting temperature in presence of 0 to 100 equiv calf thymus DNA at 1 uM incubated for 1 hr in dark condition by competitive FRET-based melting assay. Format: nucleic-acid assay. Put shortly:
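Competitive FRET melting with fluorophore-labeled c-KIT 1 G-quadruplex and 1 μM ligand. Unlabeled calf thymus DNA was added at 0, 1, 5, 10, 50 and 100 molar equivalents over the labeled DNA, and ΔTm was monitored.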

Experiment [7] concerns K562. As to the kind of experiment: Induction of apoptosis in human K562 cells assessed as apoptosis incubated for 24 hrs by FITC-Annexin V and PI based flow cytometry. It is filed as functional, cell-based. The method, boiled down: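 K562 cells were treated with ligand (3 and 6 μM or 5.5 and 11 μM) and dual-stained with annexin V and PI. Early and late apoptotic populations were quantified by flow cytometry dot plot analysis.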
In general terms: Flow cytometry measures light scatter and fluorescence of single cells or particles in a stream.

For experiment [8], the system named is Quadruplex DNA. Nature of the experiment: Stabilization of G-quadruplex h-TELO 5-FAM-TTGGGTTAGGGTTAGGGTTAGGGA-TAMRA-3 (unknown origin) assessed as change in melting temperature at 10 uM incubated for 1 hr in dark condition by FRET-based melting assay. Format: nucleic-acid assay. Put shortly: (§4)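 FRET melting of dual-fluorophore (FAM/TAMRA) tagged G-quadruplex (200 nM) in 60 mM potassium cacodylate, pH 7.4. The screen used 1 μM ligand; dose series used 1, 3, 5, 7 and 10 μM. ΔTm was taken against the Tm of the same oligonucleotide without ligand.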

Experiment [9] relates to K562. As to the kind of experiment: Induction of cell cycle arrest in human K562 cells assessed as accumulation at G0/G1 phase at 6 uM incubated for 24 hrs by propidium iodide based assay. Format: functional. The method, boiled down: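 K562 cells were treated with ligand (3 and 6 μM or 5.5 and 11 μM) and stained with propidium iodide. The fraction of cells in each cell-cycle phase was determined by flow cytometry.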

Experiment [10] relates to K562. Nature of the experiment: Attenuation of proto-oncogene expression in human c-KIT-positive K562 cells assessed as reduction in c-MYC oncogene expression at 6 uM measured after 24 hrs by qRT-PCR analysis relative to control. Format: functional. The method, boiled down:
as §3

For experiment [11], the system named is Quadruplex DNA. Nature of the experiment: Stabilization of G-quadruplex c-KIT2 5-FAM-GGGCGGGCGCGAGGGAGGGG-TAMRA-3 (unknown origin) assessed as change in melting temperature at 1 uM incubated for 1 hr in dark condition by FRET-based melting assay. It is filed as nucleic-acid assay. Put shortly: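 FRET melting of dual-fluorophore-tagged oligonucleotides (200 nM) in 60 mM potassium cacodylate buffer, pH 7.4, with ligand at 1 μM; ΔTm taken against the ligand-free oligonucleotide Tm as control.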

Experiment [12] relates to Quadruplex DNA. As to the kind of experiment: Binding affinity to excessive G-quadruplex c-KIT1 5-FAM-GGGAGGGCGCTGGGAGGAGGG-TAMRA-3 (unknown origin) assessed as fold increase in fluorescence intensity at 1 uM incubated for 1 hr in dark condition by fluorescence spectroscopy assay relative to c-KIT2. It is filed as nucleic-acid assay. The method, boiled down:
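Ligand (1.0 μM) titrated to saturation with increasing G-quadruplex in 100 mM Tris-KCl buffer, pH 7.4. The value is the ratio of the c-KIT 1 fold change in fluorescence intensity to the fold change obtained with VEGF or c-KIT 2.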

Experiment [13] can be described thus: Reduction of c-KIT protein expression in human K562 cells at 3 uM measured after 24 hrs by Western blotting analysis relative to control. It is filed as functional. The method, boiled down: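 K562 cells were treated with ligand (3 and 6 μM or 5.5 and 11 μM). c-KIT protein was measured by Western blot with GAPDH as the housekeeping reference, relative to control.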

Experiment [14] deals with Quadruplex DNA. As to the kind of experiment: Binding affinity to G-quadruplex BCL-2 5-FAM-AGGGGCGGGCGCGGGAGGAAGGGGGCGGGAGCGGGGCTG-TAMRA-3 (unknown origin) assessed as dissociation constant by fluorescence spectroscopy assay. It is filed as nucleic-acid assay. Put shortly: as §2
Experiment [15] relates to Quadruplex DNA. Nature of the experiment: Stabilization of G-quadruplex c-KIT2 5-FAM-GGGCGGGCGCGAGGGAGGGG-TAMRA-3 (unknown origin) assessed as change in melting temperature at 10 uM incubated for 1 hr in dark condition by FRET-based melting assay. It is filed as nucleic-acid assay. Put shortly:
as §4

In experiment [16] the target is Quadruplex DNA. Nature of the experiment: Binding affinity to G-quadruplex c-MYC 5-FAM-TGGGGAGGGTGGGGAGGGTGGGGAAGG-TAMRA-3 (unknown origin) assessed as dissociation constant by measuring thermogram by isothermal titration calorimetry (ITC) assay. Format: nucleic-acid assay. Put shortly: as §1

The source made the active and inactive calls. The calls are words filed in the database; no cut-off is given here.

Regarding `CN(C)CCCNC(=O)c1ccc(-n2cc(-c3ccc4[nH]c5ccccc5c4c3)nn2)cc1`, the figures for the inhibition at 3 µM (in experiment [1]; with K562 [5]; in experiment [13]) were 6%, 28% and 23.3%, respectively. The Kd on Quadruplex DNA [2] came out at 17.4 µM; on Quadruplex DNA [3], 1.4 µM; in the experiment with Calf thymus DNA, 4 µM; at Quadruplex DNA [14] it was 4.8 µM; on Quadruplex DNA [16], 6.2 µM. The fold change (FC) with Quadruplex DNA [4] is 1.6; in the experiment with Quadruplex DNA [12] it was 3.2. For the same compound, the result in the experiment on Quadruplex DNA [6] was Active. Besides, the Activity entry is “Dose-Dependent Effect” in the experiment with K562 [7] and 79.7% in the experiment with K562 [9]. The figures for the ΔTm with Quadruplex DNA [8], with Quadruplex DNA [11] and in the experiment with Quadruplex DNA [15] were 20.3 °C, 9.9 °C and 18.1 °C, respectively. For the same compound, in the experiment with K562 [10], the inhibition at 6 µM came to 19%.
